Data reported in ChEMBL document CHEMBL1153929, “Exploration and synthesis of curcumin analogues with improved structural stability both in vitro and in vivo as cytotoxic agents” (Bioorg Med Chem, 2009).

Experiments:
BGC-823 = assay: Cytotoxicity against human BGC823 cells after 72 hrs by MTT assay; type: functional, cell-based; conditions: BGC-823, 72 h
Procedure, shortened: (§1)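 Cells were plated at 5000 per well in 1640 medium with 5% heat-inactivated calf serum and penicillin/streptomycin, at 37 °C and 5% CO2. After 24 h, compounds in DMSO were added at final 100, 33.3, 11.1 and 3.7 µg/ml for 72 h. MTT (5 mg/ml in 0.9% NaCl) was then added for 3 h, the formazan dissolved in DMSO, and absorbance read at 570 nm.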

[1] = Hydrolytic stability assessed as compound degradation at 2 mg in sodium dihydrogen phosphate buffered 0.3% sodium carboxymethylcellulose solution at pH 7.4 after 45 hrs by HPLC; type: physicochemical; conditions: read-out: Activity
Procedure, shortened: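 2 mg of sample was vortexed into 1 ml of 0.3% (w/v) CMCNa solution in phosphate buffer at pH 7.4 and kept in the dark at 37 °C. HPLC peak areas were recorded. Degradation = (area at 0 h − area at end time) / area at 0 h × 100%.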

CNE = assay: Cytotoxicity against human CNE cells after 72 hrs by MTT assay; type: functional, cell-based; procedure, shortened: as §1
KB (human) = assay: Cytotoxicity against human KB cells after 72 hrs by MTT assay
[2] = Cytotoxicity against human LS 174T cells after 72 hrs by MTT assay; type: functional, cell-based; conditions: LS174T; procedure, shortened: as §1
HL-60 (human) = assay: Cytotoxicity against human HL60 cells after 72 hrs by MTT assay; conditions: HL-60, 72 h
PC-3 = assay: Cytotoxicity against human PC3 cells after 72 hrs by MTT assay; type: functional, cell-based; conditions: PC-3, 72 h; procedure, shortened: as §1
HeLa = assay: Cytotoxicity against human HeLa cells after 72 hrs by MTT assay; type: functional, cell-based; procedure, shortened: as §1
[3] = Cmax in healthy Sprague-Dawley rat at 500 mg/kg, po administered as single dose; type: ADME, organism-based; parameters: dose 500 mg/kg, route oral; conditions: in vivo
Procedure, shortened: (§2)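 Four rats per group, dosed once by oral gavage at 500 mg/kg, suspended with the aid of 1% CMCNa. Blood (0.5 ml) was taken from the orbital venous plexus at 0.083, 0.25, 0.5, 1, 2, 4 and 8 h. Plasma (200 µl) was extracted with ethyl acetate/chloroform and assayed by isocratic HPLC on an ODS2 column. Parameters came from non-compartmental analysis.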

[4] = AUC (0 to t) in healthy Sprague-Dawley rat at 500 mg/kg, po administered as single dose; type: ADME, organism-based; parameters: dose 500 mg/kg, route oral; conditions: plasma; procedure, shortened: as §2
[5] = Metabolic stability in Sprague-Dawley rat plasma assessed as drug recovery at 12.8 ug/ml by RP-HPLC; type: ADME, cell-free; conditions: read-out: Stability
[6] = Apparent oral clearance in healthy Sprague-Dawley rat at 500 mg/kg, po administered as single dose; type: ADME, organism-based; parameters: dose 500 mg/kg, route oral; conditions: in vivo; procedure, shortened: as §2
[7] = Half life in healthy Sprague-Dawley rat at 500 mg/kg, po administered as single dose; type: ADME, organism-based; parameters: dose 500 mg/kg, route oral; conditions: in vivo; procedure, shortened: as §2
[8] = Metabolic stability in Sprague-Dawley rat plasma assessed as drug recovery at 0.2 ug/ml by RP-HPLC; type: ADME, cell-free; conditions: read-out: Stability
[9] = AUC (0 to infinity) in healthy Sprague-Dawley rat at 500 mg/kg, po administered as single dose; type: ADME, organism-based; parameters: dose 500 mg/kg, route oral, time infinity; conditions: plasma; procedure, shortened: as §2
[10] = Mean residence time (0 to t) in healthy Sprague-Dawley rat at 500 mg/kg, po administered as single dose; type: ADME, organism-based; parameters: dose 500 mg/kg, route oral; conditions: in vivo; procedure, shortened: as §2
[11] = Metabolic stability in Sprague-Dawley rat plasma assessed as drug recovery at 3.2 ug/ml by RP-HPLC; type: ADME, cell-free; conditions: read-out: Stability
[12] = Tmax in healthy Sprague-Dawley rat at 500 mg/kg, po administered as single dose; type: ADME, organism-based; parameters: dose 500 mg/kg, route oral; conditions: in vivo; procedure, shortened: as §2
[13] = Mean residence time (0 to infinity) in healthy Sprague-Dawley rat at 500 mg/kg, po administered as single dose; type: ADME, organism-based; parameters: dose 500 mg/kg, route oral; conditions: in vivo; procedure, shortened: as §2
[14] = Metabolic stability in Sprague-Dawley rat plasma assessed as drug recovery at 0.05 ug/ml by RP-HPLC; type: ADME, cell-free; conditions: read-out: Stability
[15] = Drug level in bile of patient with cancer at 3.6 g/day by HPLC; type: ADME, tissue-based; conditions: human, in vivo; read-out: Drug uptake
Blood [16] = assay: Drug level in portal blood of patient with cancer at 3.6 g/day by HPLC; type: ADME, tissue-based; conditions: human, read-out: Drug uptake
[17] = Chemical stability assessed as compound degradation in 0.1 M phosphate buffer at pH 7.2 within 30 mins; type: physicochemical; conditions: read-out: Activity
[18] = Plasma concentration in healthy Sprague-Dawley rat at 500 mg/kg, po administered as single dose after 2 hrs; type: ADME, organism-based; parameters: dose 500 mg/kg, route oral; conditions: read-out: Drug uptake; procedure, shortened: as §2
[19] = Chemical stability assessed as half life in pH 8 buffer containing 10% cyclodextrins; type: physicochemical
Blood [20] = assay: Drug level in peripheral blood of patient with cancer at 3.6 g/day by HPLC; type: ADME, tissue-based; conditions: human, read-out: Drug uptake
Liver = assay: Drug level in liver of patient with cancer at 3.6 g/day by HPLC; type: ADME, tissue-based; conditions: human, in vivo; read-out: Drug uptake
[21] = Metabolic stability in Sprague-Dawley rat plasma assessed as drug recovery at 0.8 ug/ml by RP-HPLC; type: ADME, cell-free; conditions: read-out: Stability

O=C1/C(=C/c2ccc(F)cc2)CCC/C1=C\c1ccc(F)cc1
IC50 (BGC-823): 87.3 µM
degraded at 45 h [1]: 0%
IC50 (CNE): 77.9 µM
IC50 (KB (human)): 150 µM
IC50 [2]: 7.4 µM
IC50 (HL-60 (human)): 58.1 µM

O=C1/C(=C/c2ccccc2Br)CC/C1=C\c1ccccc1Br
degraded at 45 h [1]: 0%
IC50 (CNE): 32.8 µM
IC50 (KB (human)): 109 µM
IC50 (PC-3): 24.7 µM

Cc1ccc(C)c(/C=C/C(=O)/C=C/c2cc(C)ccc2C)c1
degraded at 45 h [1]: 0%
IC50 (CNE): 17.7 µM
IC50 (HeLa): 6.1 µM
IC50 [2]: 103 µM
IC50 (PC-3): 5.2 µM

O=C(/C=C/c1ccc2ccccc2c1)/C=C/c1ccc2ccccc2c1
IC50 (BGC-823): 39.7 µM
degraded at 45 h [1]: 0%
IC50 (HL-60 (human)): 69.2 µM

O=C(/C=C/c1ccccc1Br)/C=C/c1ccccc1Br
IC50 (BGC-823): 16.1 µM
Cmax [3]: 4100 ng/mL
AUC(0-t) [4]: 12100 ng·h/mL
remaining at 12.8 ug/ml [5]: 95.2%
degraded at 45 h [1]: 0%
CL/F [6]: 650 mL/min/kg
half-life [7]: 2.92 h
remaining at 0.2 ug/ml [8]: 96.5%
AUC(0-inf) [9]: 14900 ng·h/mL
MRT last [10]: 2.49 h
remaining at 3.2 ug/ml [11]: 97.1%
Tmax [12]: 0.25 h
MRT inf [13]: 4.16 h
IC50 (HeLa): 34.2 µM
IC50 [2]: 4 µM
IC50 (PC-3): 15.4 µM

CN(C)CCCOc1ccc(/C=C2\CC/C(=C\c3ccc(OCCCN(C)C)cc3)C2=O)cc1
degraded at 45 h [1]: 0%
IC50 (CNE): 2.4 µM
IC50 (KB (human)): 3.3 µM

COc1cccc(/C=C/C(=O)/C=C/c2cccc(OC)c2OC)c1OC
IC50 (BGC-823): 24.4 µM
degraded at 45 h [1]: 0%
IC50 (KB (human)): 24.3 µM
IC50 [2]: 48 µM
IC50 (HL-60 (human)): 4.5 µM

COc1cc(/C=C2\CCC/C(=C\c3ccc(O)c(OC)c3)C2=O)ccc1O [CYCLOVALONE]
degraded at 45 h [1]: 0%
IC50 (CNE): 17.6 µM
IC50 (KB (human)): < 10.1 µM
IC50 [2]: 4.6 µM

COc1cc(/C=C/C(=O)CC(=O)/C=C/c2ccc(O)c(OC)c2)ccc1O [CURCUMIN]
IC50 (BGC-823): 16.7 µM
Cmax [3]: 91 ng/mL
remaining at 0.05 ug/ml [14]: 97.7%
concentration [15]: 1300 nM
AUC(0-t) [4]: 275 ng·h/mL
degraded at 45 h [1]: > 64%
concentration (Blood [16]): 1300 nM
degraded at 0.5 h [17]: 92%
half-life [7]: 2.41 h
concentration at 2 h [18]: 40 ng/mL
remaining at 0.2 ug/ml [8]: 98.2%
AUC(0-inf) [9]: 672 ng·h/mL
half-life [19]: 10.5 h
IC50 (CNE): 32.8 µM
MRT last [10]: 3.44 h
remaining at 3.2 ug/ml [11]: 98.7%
Tmax [12]: 0.5 h
IC50 (KB (human)): 35.9 µM
MRT inf [13]: 22.7 h
IC50 (HeLa): 17.5 µM
IC50 [2]: 6.4 µM
IC50 (PC-3): 15 µM
concentration (Blood [20]): 1300 nM
IC50 (HL-60 (human)): 11.6 µM
concentration (Liver): 1300 nM

O=C1/C(=C/c2ccccc2Cl)CCC/C1=C\c1ccccc1Cl
IC50 (BGC-823): 4.4 µM
degraded at 45 h [1]: 0%
IC50 (KB (human)): 6.7 µM
IC50 [2]: 4.2 µM
IC50 (PC-3): 13.8 µM
IC50 (HL-60 (human)): 98.3 µM

CC(C)(C)c1ccc(/C=C/C(=O)/C=C/c2ccc(C(C)(C)C)cc2)cc1
degraded at 45 h [1]: 0%
IC50 (CNE): 89.8 µM
IC50 (HeLa): 21.8 µM
IC50 (PC-3): 12 µM

O=C1/C(=C/c2ccccc2F)CCC/C1=C\c1ccccc1F
degraded at 45 h [1]: 0%
IC50 (CNE): 130 µM
IC50 (KB (human)): 74.1 µM
IC50 (HeLa): 15.5 µM
IC50 (PC-3): 45.8 µM

O=C1/C(=C/C=C/c2ccccc2)CCC/C1=C\C=C\c1ccccc1
IC50 (BGC-823): 15.6 µM
degraded at 45 h [1]: 0%
IC50 (KB (human)): 29.4 µM
IC50 (HeLa): 49.9 µM
IC50 [2]: 24.3 µM
IC50 (PC-3): 61.5 µM

COc1cc(/C=C/C(=O)/C=C/c2ccc(O)c(OC)c2)ccc1O
Cmax [3]: 822 ng/mL
AUC(0-t) [4]: 2960 ng·h/mL
degraded at 45 h [1]: 0%
CL/F [6]: 2090 mL/min/kg
remaining at 0.8 ug/ml [21]: 98.3%
half-life [7]: 5.96 h
remaining at 0.2 ug/ml [8]: 96.4%
AUC(0-inf) [9]: 4910 ng·h/mL
IC50 (CNE): 6.8 µM
MRT last [10]: 2.96 h
remaining at 3.2 ug/ml [11]: 97.6%
Tmax [12]: 1 h
MRT inf [13]: 8.48 h
IC50 [2]: 3.7 µM

O=C(/C=C/c1cccs1)/C=C/c1cccs1
degraded at 45 h [1]: 0%
IC50 (CNE): 154 µM
IC50 (KB (human)): 123 µM
IC50 (HeLa): 6.2 µM
IC50 [2]: 79.5 µM
IC50 (PC-3): 10.3 µM
